By Ki is commonly meant the dissociation constant of the complex between target and ligand, obtained from inhibition or displacement. Read a high Ki as weaker binding. For orientation: logP means the decadic logarithm of the partition coefficient of the neutral form, usually between octanol and water. A low value points to lower lipophilicity.

Structures are written as SMILES.

In series [1] the target is T1, Amyloid-beta precursor protein (Homo sapiens, UniProt P05067). The series can be described thus: Displacement of [125I]IMSB from beta amyloid protein 40. (Loss of bound radioactivity is the signal in a displacement assay; it reports binding, not function.)
T1 sequence (P05067 whole entry): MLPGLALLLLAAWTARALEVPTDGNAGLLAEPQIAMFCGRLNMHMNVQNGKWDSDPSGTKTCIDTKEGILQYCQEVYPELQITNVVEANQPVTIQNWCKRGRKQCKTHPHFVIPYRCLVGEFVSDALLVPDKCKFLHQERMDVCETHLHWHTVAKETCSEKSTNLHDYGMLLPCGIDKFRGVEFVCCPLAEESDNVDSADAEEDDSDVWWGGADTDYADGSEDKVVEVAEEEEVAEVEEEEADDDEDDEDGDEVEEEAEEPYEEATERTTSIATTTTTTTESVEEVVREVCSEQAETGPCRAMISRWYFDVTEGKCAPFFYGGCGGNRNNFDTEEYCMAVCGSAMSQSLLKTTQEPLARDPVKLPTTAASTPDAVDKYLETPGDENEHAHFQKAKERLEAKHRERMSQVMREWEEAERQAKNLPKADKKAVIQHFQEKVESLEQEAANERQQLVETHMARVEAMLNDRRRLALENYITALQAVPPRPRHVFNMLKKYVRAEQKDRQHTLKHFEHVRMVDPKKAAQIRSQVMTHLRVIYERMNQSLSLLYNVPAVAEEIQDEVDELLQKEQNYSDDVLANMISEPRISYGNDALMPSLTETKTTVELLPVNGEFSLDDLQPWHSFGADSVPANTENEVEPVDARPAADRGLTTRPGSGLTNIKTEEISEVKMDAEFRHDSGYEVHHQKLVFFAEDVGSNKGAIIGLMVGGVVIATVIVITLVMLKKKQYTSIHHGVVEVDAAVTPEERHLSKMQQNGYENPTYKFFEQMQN
The target of series [2] is T1, Amyloid-beta precursor protein. The series can be described thus: Displacement of [125I]IMPY from beta amyloid protein 40.
The nature of series [3]: Partition coefficient, log P of the compound. The format is physicochemical. To be noted: octanol/water. In outline: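 Radioligand added to octanol/water (600 µL each), vortexed 3 min, centrifuged 2000 rpm 5 min. Aliquots of both layers counted, repartitioned until consistent. Run in triplicate. Log P taken as log of octanol/water cpm ratio.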
The test system of series [4] is Mus musculus. The series can be described thus: Stability in iv dosed ICR mouse brain after 60 mins. It counts as ADME, organism-based. Conditions: in vivo, 1 h. A digest of the protocol: (§1)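 Male ICR mice (25-30 g) given 18F radioligand (14.8 MBq/mouse) by tail vein, killed at 2, 30 and 60 min. Blood and whole brain homogenized in 1 mL chilled absolute ethanol, centrifuged 3000 rpm 3 min. Supernatant analysed by radio-TLC (20:1 CH2Cl2-CH3OH and 1:1:0.01 CH2Cl2-CH3OH-triethylamine) for percent parent radioligand.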

Series [5] deals with Mus musculus. The series can be described thus: Stability in iv dosed ICR mouse blood after 60 mins. To be noted: in vivo, 1 h. The format is ADME, organism-based. In outline: as §1
The test system of series [6] is Mus musculus. The series can be described thus: Biodistribution in muscle of iv dosed ICR mouse after 60 mins. The format is ADME, organism-based, Muscle tissue. Conditions: in vivo, 1 h. A digest of the protocol:
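Male ICR mice (25-30 g, four per time point) injected by tail vein with radioligand (0.74 MBq 125I or 1.85 MBq 18F) in 0.2 mL 10% ethanol-saline. Sacrificed at 2, 30, 60 or 120 min. Blood, organs, muscle and thyroid or bone weighed and counted in a gamma counter. Expressed as % injected dose per gram.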

The test system of series [7] is Mus musculus. The series can be described thus: Biodistribution in brain of iv dosed piperine-treated ICR mouse after 2 mins. To be noted: in vivo. The format is ADME, organism-based. A digest of the protocol: (§2)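 Male ICR mice (25-30 g, four per time point) given radioligand mixed with piperine (2 mg/kg) in 0.2 mL 10% ethanol-saline by tail vein, 1.85 MBq for the 18F tracer. Killed at 2, 30, 60 or 120 min. Blood and organs removed, weighed and gamma-counted. Data given as % injected dose per gram tissue.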

Series [8] relates to Mus musculus. The series can be described thus: Biodistribution in blood of iv dosed piperine-treated ICR mouse after 60 mins. The format is ADME, organism-based. To be noted: in vivo, 1 h. A digest of the protocol:
as §2

Series [9] concerns Mus musculus. The series can be described thus: Biodistribution in spleen of iv dosed piperine-treated ICR mouse after 60 mins. It counts as ADME, organism-based. Conditions: in vivo, 1 h. A digest of the protocol:
as §2

For series [10], the system named is Mus musculus. The series can be described thus: Biodistribution in kidney of iv dosed piperine-treated ICR mouse after 2 mins. To be noted: in vivo. The format is ADME, organism-based. A digest of the protocol:
as §2

For a further series, the species on record is Rattus norvegicus. The series can be described thus: Increase in bioavailability in rat in presence of piperine at 1 to 2 hrs. It counts as ADME, organism-based. Conditions: in vivo; call rule not given here.
Another series is filed under the species Homo sapiens. The series can be described thus: Increase in bioavailability in human in presence of piperine after 45 mins. It counts as ADME, organism-based. To be noted: in vivo, 0.75 h.

With `COc1cc(/C=C/C(C)=O)cc(I)c1O`, the inhibitory constant (Ki) amounted to 20 nM in series [1] and 36.6 nM in series [2].

In series [1], `COc1cc(/C=C/C(O)=C/C(=O)/C=C/c2cc(I)c(O)c(OC)c2)ccc1O` had a Ki of 9.37 nM.

Regarding `O=C(O)c1cc(/N=N/c2ccc(-c3ccc(/N=N/c4ccc(O)c(C(=O)O)c4)cc3)cc2)ccc1O` [CHRYSAMINE G], affinity in series [1] was put at a Ki of 0.16 nM.

In [2], `COc1cc(/C=C/C(O)=C/C(C)=O)ccc1OCCF` came in with a Ki of 958 nM. This lies in the sub-micromolar range.

In the case of `COc1cc(/C=C/C(O)=C/C(=O)/C=C/c2ccc(OCCC[18F])c(OC)c2)ccc1O`, in series [3], the logP came out at 1.84. The Activity result is on record as “Active” with Mus musculus [4] and “Not Active” in the series on Mus musculus [5]. Moreover, the Drug uptake was 0.27 % ID/g in the series on Mus musculus [6]; 0.77 % ID/g in the series with Mus musculus [7]; 0.82 % ID/g in the series on Mus musculus [8]; 41.07 % ID/g in the series on Mus musculus [9]; 8.69 % ID/g in the series on Mus musculus [10].

`COc1cc(/C=C/C(O)=C/C(C)=O)ccc1OCCCF`: the affinity in [2] corresponds to a Ki of 316 nM.

Compound `COc1cc(/C=C/C(O)=C/C(=O)/C=C/c2cc([125I])c(O)c(OC)c2)ccc1O` showed a logP in [3] of 0.94.

Consider `COc1cc(/C=C/C(O)=C/C(=O)/C=C/c2ccc(OCCCF)c(OC)c2)ccc1O`, for which the affinity in [1] corresponds to a Ki of 0.07 nM.

Take `COc1cc(/C=C/C(=O)CC(=O)/C=C/c2ccc(O)c(OC)c2)ccc1O` [CURCUMIN]: the figures for the “Bioavailability Increase” value in the series listed under Rattus norvegicus and in the series listed under Homo sapiens were 154% and 2000%, respectively.

For `COc1cc(/C=C/C(O)=C/C(C)=O)cc([125I])c1O`, the logP in series [3] worked out at 1.35. Moreover, the Drug uptake with Mus musculus [6] came out at 0.26 % ID/g.

Take `COc1cc(/C=C/C(C)=O)ccc1OCCCF`: in [2], the affinity corresponds to a Ki of 839 nM.

Take `COc1cc(/C=C/C(C)=O)ccc1OCCF`: affinity in series [2] was put at a Ki of 233 nM.

As to `COc1cc(/C=C/C(O)=C/C(C)=O)cc(I)c1O`, the Ki in series [2] came to 24.9 nM. This Ki is about 9.4-fold lower than that of the compound before.

The values above are taken from ChEMBL document CHEMBL1137373 (J Med Chem, 2006).
